pIC50: −log10 of the molar value.
system: MCF7; assay: Cytotoxicity against human MCF7 cells after 2 days by MTT assay; format: functional, cell-based; conditions: MCF7, 48 h
Summary of the method: (§1)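 Cells grown in RPMI-1640 and seeded in 96-well plates for 4 h before sample addition. Test samples were tested at four concentrations, with 37 °C incubation for 2 days. MTT solution (5 mg/mL) was then added for a further 4 h. Formazan was dissolved in 10% SDS in 0.01 M HCl and absorbance read at 550 nm. IC50 determined; 5-fluorouracil served as positive control.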

Going from `CC(=O)OC[C@H]1O[C@H](O[C@]2(COC(C)=O)O[C@H](CO)[C@@H](OC(C)=O)[C@@H]2OC(=O)/C=C/c2ccc(O)cc2)[C@H](O)[C@@H](O)[C@@H]1O` to `CC(=O)OC[C@H]1O[C@H](O[C@]2(COC(C)=O)O[C@H](CO)[C@@H](O)[C@@H]2OC(=O)/C=C/c2ccc(O)cc2)[C@H](O)[C@@H](O)[C@@H]1OC(C)=O`, the pIC50 falls from 6.21 to 5.91 (0.30 log units). The first is the more potent here.

Compared with `CC(=O)OC[C@H]1O[C@H](O[C@]2(CO)O[C@H](CO)[C@@H](O)[C@@H]2OC(=O)/C=C/c2ccc(O)cc2)[C@H](O)[C@@H](OC(C)=O)[C@@H]1OC(C)=O`, `CC(=O)OC[C@H]1O[C@H](O[C@]2(CO)O[C@H](CO)[C@@H](O)[C@@H]2OC(=O)/C=C/c2ccc(O)cc2)[C@H](OC(C)=O)[C@@H](OC(C)=O)[C@@H]1O` is 0.48 log units higher in pIC50: 5.53 for the first, 6.01 for the second. The second is the more potent here.

Compared with `COc1cc(/C=C/C(=O)O[C@H]2[C@H](O)[C@@H](CO)O[C@@]2(COC(C)=O)O[C@H]2O[C@H](COC(C)=O)[C@@H](O)[C@H](O)[C@H]2OC(C)=O)ccc1O`, `CC(=O)OC[C@H]1O[C@H](O[C@]2(COC(C)=O)O[C@H](CO)[C@@H](O)[C@@H]2OC(=O)/C=C/c2ccc(O)cc2)[C@H](OC(C)=O)[C@@H](O)[C@@H]1O` is 0.65 log units lower in pIC50: 6.11 for the first, 5.46 for the second.

`CC(=O)OC[C@H]1O[C@H](O[C@]2(COC(C)=O)O[C@H](CO)[C@@H](O)[C@@H]2OC(=O)/C=C/c2ccc(O)cc2)[C@H](O)[C@@H](OC(C)=O)[C@@H]1O` showed a pIC50 of 5.84.

system: A549; assay: Cytotoxicity against human A549 cells after 2 days by MTT assay; format: functional, cell-based; conditions: A549, 48 h; summary of the method: as §1

First: CC(=O)OC[C@H]1O[C@H](O[C@]2(COC(C)=O)O[C@H](CO)[C@@H](OC(C)=O)[C@@H]2OC(=O)/C=C/c2ccc(O)cc2)[C@H](O)[C@@H](O)[C@@H]1O
Second: CC(=O)OC[C@H]1O[C@H](O[C@]2(COC(C)=O)O[C@H](CO)[C@@H](O)[C@@H]2OC(=O)/C=C/c2ccc(O)cc2)[C@H](O)[C@@H](O)[C@@H]1OC(C)=O
The pIC50 of the first is 0.23 log units higher: 6.54 for the first, 6.31 for the second. The first is the more potent here.

`CC(=O)OC[C@H]1O[C@H](O[C@]2(CO)O[C@H](CO)[C@@H](O)[C@@H]2OC(=O)/C=C/c2ccc(O)cc2)[C@H](O)[C@@H](OC(C)=O)[C@@H]1OC(C)=O` and `CC(=O)OC[C@H]1O[C@H](O[C@]2(CO)O[C@H](CO)[C@@H](O)[C@@H]2OC(=O)/C=C/c2ccc(O)cc2)[C@H](OC(C)=O)[C@@H](OC(C)=O)[C@@H]1O` are within 0.2 log units of each other in pIC50: 5.83 for the first, 5.95 for the second.

First: COc1cc(/C=C/C(=O)O[C@H]2[C@H](O)[C@@H](CO)O[C@@]2(COC(C)=O)O[C@H]2O[C@H](COC(C)=O)[C@@H](O)[C@H](O)[C@H]2OC(C)=O)ccc1O
Second: CC(=O)OC[C@H]1O[C@H](O[C@]2(COC(C)=O)O[C@H](CO)[C@@H](O)[C@@H]2OC(=O)/C=C/c2ccc(O)cc2)[C@H](OC(C)=O)[C@@H](O)[C@@H]1O
The pIC50 of the first is 0.86 log units higher: 6.35 for the first, 5.49 for the second. The first is the more potent here.

Compound `CC(=O)OC[C@H]1O[C@H](O[C@]2(COC(C)=O)O[C@H](CO)[C@@H](O)[C@@H]2OC(=O)/C=C/c2ccc(O)cc2)[C@H](O)[C@@H](OC(C)=O)[C@@H]1O` has a pIC50 of 5.59.

system: HeLa; assay: Cytotoxicity against human HeLa cells after 2 days by MTT assay; format: functional, cell-based; conditions: 48 h; summary of the method: as §1

First: CC(=O)OC[C@H]1O[C@H](O[C@]2(COC(C)=O)O[C@H](CO)[C@@H](OC(C)=O)[C@@H]2OC(=O)/C=C/c2ccc(O)cc2)[C@H](O)[C@@H](O)[C@@H]1O
Second: CC(=O)OC[C@H]1O[C@H](O[C@]2(COC(C)=O)O[C@H](CO)[C@@H](O)[C@@H]2OC(=O)/C=C/c2ccc(O)cc2)[C@H](O)[C@@H](O)[C@@H]1OC(C)=O
The pIC50 of the first is 0.95 log units higher: 6.96 for the first, 6.01 for the second. The first is the more potent here.

`CC(=O)OC[C@H]1O[C@H](O[C@]2(CO)O[C@H](CO)[C@@H](O)[C@@H]2OC(=O)/C=C/c2ccc(O)cc2)[C@H](O)[C@@H](OC(C)=O)[C@@H]1OC(C)=O` and `CC(=O)OC[C@H]1O[C@H](O[C@]2(CO)O[C@H](CO)[C@@H](O)[C@@H]2OC(=O)/C=C/c2ccc(O)cc2)[C@H](OC(C)=O)[C@@H](OC(C)=O)[C@@H]1O` are within 0.2 log units of each other in pIC50: 5.42 for the first, 5.36 for the second.

Compared with `COc1cc(/C=C/C(=O)O[C@H]2[C@H](O)[C@@H](CO)O[C@@]2(COC(C)=O)O[C@H]2O[C@H](COC(C)=O)[C@@H](O)[C@H](O)[C@H]2OC(C)=O)ccc1O`, `CC(=O)OC[C@H]1O[C@H](O[C@]2(COC(C)=O)O[C@H](CO)[C@@H](O)[C@@H]2OC(=O)/C=C/c2ccc(O)cc2)[C@H](OC(C)=O)[C@@H](O)[C@@H]1O` is 0.36 log units lower in pIC50: 5.96 for the first, 5.60 for the second. The first is the more potent here.

`CC(=O)OC[C@H]1O[C@H](O[C@]2(COC(C)=O)O[C@H](CO)[C@@H](O)[C@@H]2OC(=O)/C=C/c2ccc(O)cc2)[C@H](O)[C@@H](OC(C)=O)[C@@H]1O` gave a pIC50 of 5.88.

system: HT-29; assay: Cytotoxicity against human HT-29 cells after 2 days by MTT assay; format: functional, cell-based; conditions: HT-29, 48 h; summary of the method: as §1

First: CC(=O)OC[C@H]1O[C@H](O[C@]2(COC(C)=O)O[C@H](CO)[C@@H](OC(C)=O)[C@@H]2OC(=O)/C=C/c2ccc(O)cc2)[C@H](O)[C@@H](O)[C@@H]1O
Second: CC(=O)OC[C@H]1O[C@H](O[C@]2(COC(C)=O)O[C@H](CO)[C@@H](O)[C@@H]2OC(=O)/C=C/c2ccc(O)cc2)[C@H](O)[C@@H](O)[C@@H]1OC(C)=O
The pIC50 of the first is 0.91 log units higher: 6.74 for the first, 5.83 for the second. The first is the more potent here.

`CC(=O)OC[C@H]1O[C@H](O[C@]2(CO)O[C@H](CO)[C@@H](O)[C@@H]2OC(=O)/C=C/c2ccc(O)cc2)[C@H](O)[C@@H](OC(C)=O)[C@@H]1OC(C)=O` and `CC(=O)OC[C@H]1O[C@H](O[C@]2(CO)O[C@H](CO)[C@@H](O)[C@@H]2OC(=O)/C=C/c2ccc(O)cc2)[C@H](OC(C)=O)[C@@H](OC(C)=O)[C@@H]1O` are within 0.2 log units of each other in pIC50: 5.56 for the first, 5.61 for the second.

Compared with `COc1cc(/C=C/C(=O)O[C@H]2[C@H](O)[C@@H](CO)O[C@@]2(COC(C)=O)O[C@H]2O[C@H](COC(C)=O)[C@@H](O)[C@H](O)[C@H]2OC(C)=O)ccc1O`, `CC(=O)OC[C@H]1O[C@H](O[C@]2(COC(C)=O)O[C@H](CO)[C@@H](O)[C@@H]2OC(=O)/C=C/c2ccc(O)cc2)[C@H](OC(C)=O)[C@@H](O)[C@@H]1O` is 0.94 log units lower in pIC50: 6.34 for the first, 5.40 for the second. The first is the more potent here.

Going from `CC(=O)OC[C@H]1O[C@H](O[C@]2(COC(C)=O)O[C@H](CO)[C@@H](O)[C@@H]2OC(=O)/C=C/c2ccc(O)cc2)[C@H](O)[C@@H](OC(C)=O)[C@@H]1O` to `O=c1[nH]cc(F)c(=O)[nH]1` [FLUOROURACIL], the pIC50 falls from 5.68 to 4.76 (0.92 log units).

Reference: ChEMBL document CHEMBL3259818, “Tomensides A-D, new antiproliferative phenylpropanoid sucrose esters from Prunus tomentosa leaves” (Bioorg Med Chem Lett, 2014)
